# Screening data as filed in PubChem.
# This is a sample that favours compounds with a hit; in the whole collection about 2.3% have one here.
# Scp-1 inhibitor: Scp-1 (human) phosphatase inhibition | Q9GZU7 | Recombinant Scp1, phosphopeptide, malachite green phosphate absorbance | inhibition, % at 20 µM | actives 0.88% (n = 340,000) | AID 493091;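 active = inhibition above about 50% at 20 µM, limit read from the data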
#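 Test system: SCP-1 phosphatase catalytic domain, residues 76-261 | Compound dosing: One concentration, 20 µM, with 1.0% DMSO | Schedule: 45 min room-temperature reaction, 5 min colour, 30 min stabiliser | Detection: Absorbance at 630 nm | Read-out basis: % inhibition of SCP-1 phosphate liberation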
# Rpn11 block: blocks the human proteasome subunit Rpn11; O00487; human 26S proteasome, Ub4-pepOG fluorescence polarization; 20S core pre-blocked with epoxomicin; inhibition, % at 20 µM; actives 0.59% (n = 360,000); AID 588493;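 active = inhibition at 20 µM, scaled to each plate's controls, above about 33%, limit read from the data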
# SUMO1 PPI mod: modulators of human SUMO1-mediated protein-protein interactions. inhibition, % at 20 µM. SUMO1 binding to a labelled peptide, TR-FRET, 1 h. P63165. actives 0.33% (n = 360,000); in the data active = inhibition above about 37%
# LMPTP inh: LMPTP (human) inhibition; recombinant LMPTP-A, OMFP fluorogenic substrate, fluorescence intensity; P24666; inhibition, % at 20 µM; actives 0.22% (n = 360,000); AID 651560;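 active = compounds that cut the enzyme signal by at least half of the control window in the single-dose screen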
#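 material = LMPTP-A | quantity = 0.625 nM enzyme | reagent = OMFP substrate, 400 µM final | buffer or medium = Bis-Tris pH 6.0, DTT, detergent | detection = endpoint fluorescence intensity from OMFP dephosphorylation | dosing = single 20 µM dose | read-out basis = % inhibition relative to no-enzyme and uninhibited control wells | control set = no-enzyme and uninhibited controls | timing = 50 min at room temperature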
# STEP inh: STEP (human) phosphatase inhibition. recombinant STEP, OMFP fluorogenic substrate, fluorescence. actives 0.25% (n = 360,000). inhibition, % at 20 µM. P54829;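 active = inhibition at 20 µM, scaled per plate between control wells, above about 37%, limit read from the data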
# Target sequence (P54829 whole entry, looked up): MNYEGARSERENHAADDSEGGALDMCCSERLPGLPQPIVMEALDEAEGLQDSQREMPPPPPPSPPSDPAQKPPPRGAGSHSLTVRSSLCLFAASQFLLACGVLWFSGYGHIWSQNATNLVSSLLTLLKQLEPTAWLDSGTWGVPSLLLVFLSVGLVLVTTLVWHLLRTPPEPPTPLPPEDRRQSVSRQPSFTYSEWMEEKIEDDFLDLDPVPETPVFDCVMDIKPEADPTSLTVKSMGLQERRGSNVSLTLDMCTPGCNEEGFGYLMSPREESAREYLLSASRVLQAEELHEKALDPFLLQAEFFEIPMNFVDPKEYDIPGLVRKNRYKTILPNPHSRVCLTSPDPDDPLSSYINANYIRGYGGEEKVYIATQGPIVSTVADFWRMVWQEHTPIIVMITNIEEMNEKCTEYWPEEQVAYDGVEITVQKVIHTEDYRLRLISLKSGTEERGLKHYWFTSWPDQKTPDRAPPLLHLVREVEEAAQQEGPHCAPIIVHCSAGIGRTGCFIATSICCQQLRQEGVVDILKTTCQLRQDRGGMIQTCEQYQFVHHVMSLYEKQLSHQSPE
#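 Material: STEP (striatal-enriched tyrosine phosphatase) enzyme, cell-free; Compound dosing: 20 µM single dose in 1% DMSO; Technique: fluorescence read at 480 nm ex / 540 nm em; Times: reaction 20 min, ambient temperature; Medium: 50 mM Bis-Tris pH 6.0 with 2.5 mM DTT and 0.005% Tween 20; Also added: OMFP at 25 µM.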
# DNMT1 inh: blocks human DNA methyltransferase DNMT1. P26358. DNMT1 molecular beacon, Hinp1I cleavage, fluorescence. inhibition (reported as % activation of signal), % at 10 µM. actives 0.83% (n = 360,000). AID 588458; in the data active = inhibition above about 50%
# Rpn11 inh conf: Rpn11 inhibition confirmation, single concentration. shares compounds with Rpn11 block. purified human 26S proteasome, Ub4-pepOG fluorescence polarization; proteasome pretreated with epoxomicin. inhibition, % at 20 µM. actives 29% (n = 1,900). AID 602318
# MMP-2 counter: blocks human MMP-2, flagging nonselective RPN11 hits | shares compounds with Rpn11 block | recombinant MMP-2, FRET peptide cleavage fluorescence | inhibition, % at 20 µM | actives 4% (n = 1,900);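 also: human MMP-2 activated beforehand with APMA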
# Thrombin FP: counter-screen for RPN11 inhibitors: inhibition of bovine thrombin. shares compounds with Rpn11 block. bovine thrombin cleavage of Ub4-pepOG, fluorescence polarization. inhibition, % at 20 µM. actives 13% (n = 1,900);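 active = mean inhibition at least 40% at 20 µM, or signal 3 deviations below plate average, so some actives read negative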
# Numbers stand for hits; . = inactive; / = not tested or not shown; + = active, no number. Rule as the data show it, unless noted: active = inhibition above about 40%; inactive = the rest.
SMILES,Scp-1 inhibitor,Rpn11 block,SUMO1 PPI mod,LMPTP inh,STEP inh,DNMT1 inh,Rpn11 inh conf,MMP-2 counter,Thrombin FP
CN(C)CCNc1ncnc2c1ncn2[C@H]1CN(Cc2ccc3c(c2)OCO3)C[C@@H](CO)O1,/,.,.,.,.,.,/,/,/
Cn1ccc2cc3c(cc21)CCN3C(=O)Nc1cccnc1,.,91,.,.,.,.,.,.,.
Cc1ccccc1C(=O)/C=C1/SCC(=O)N1C,.,70.6,.,.,.,.,48.7,.,.
O=C(NCc1ccccc1)C(c1ccc(C(F)(F)F)cc1)N1CCN(CCN2CCOCC2)CC1 (stereo unspecified),/,/,.,.,/,/,/,/,/
COc1ccc(OC)c2c1C(=O)c1ccccc1C2=O,.,/,/,/,/,/,/,/,/
COC(=O)c1cc(C)[nH]c2c(C)cc3nc4ccccc4c3c12,.,.,.,.,.,.,/,/,/
COc1ccc(/C=C2\SC(=S)N(CC(=O)Nc3nnc(C)s3)C2=O)cc1,.,41,.,.,.,.,.,.,.
COc1ccc(N2CCN(C(=O)c3ccc4c(c3)NC(=O)C(CSCc3ccccc3F)N4)CC2)cc1 (stereo unspecified),/,47,.,.,.,.,.,.,.
CN1/C(=C\C(=O)c2cccnc2)C(C)(C)c2ccccc21,.,.,.,.,.,.,/,/,/
COc1ccc(NC(=O)CN(C)C(=O)c2cc3c(s2)CCCCC3)cc1,.,.,.,.,.,.,/,/,/
CCCOc1ccc(C(=O)NC(=S)N2CCN(c3cc4c(cc3F)c(=O)c(C(=O)O)cn4CC)CC2)cc1,.,154.3,.,.,.,.,.,.,.
O=C(CCl)NCCN1C(=O)S/C(=C\c2cccnc2)C1=O,.,45.7,.,.,.,.,52.9,.,.
CCOCC(=O)Nc1cc(Cl)ccc1C,.,.,.,.,.,.,/,/,/
CCOc1ccc(N2C(=O)/C(=C\c3ccc(O)c(OC)c3)S(=O)(=O)C2c2cccc([N+](=O)[O-])c2)cc1 (stereo unspecified),.,57.0,.,.,.,.,.,.,.
O=c1cc(N2CCc3ccccc3C2)[nH]c(=O)n1Cc1ccc(F)cc1,.,56,.,.,.,.,.,.,.
CC1=C(C(=O)OC2CCC(C)CC2)C(c2ccc(O)c([N+](=O)[O-])c2)NC(=O)N1 (stereo unspecified),.,.,.,.,.,.,/,/,/
C#CCOCCOCCOCCNc1nc(N2CCN(C(=O)[C@H](Cc3cc4ccccc4[nH]3)n3cc([C@@H](N)CC(C)C)nn3)CC2)nc(N2CCN(C(=O)[C@H](Cc3cc4ccccc4[nH]3)n3cc([C@@H](N)CC(C)C)nn3)CC2)n1,.,68.1,.,.,.,.,.,.,.
O=C(O)CCCN1C(=O)/C(=C\c2ccc(-c3nc4ccccc4s3)o2)SC1=S,75.1,158.6,55.9,.,64.6,85.2,69.6,.,.
O=C(NCC(=O)N1CCC2(CC1)NCCc1[nH]cnc12)c1ccc2ccccc2c1,.,.,.,.,.,.,/,/,/
CCC(=O)N(Cc1ccco1)c1nc(C(=O)Nc2ccc(Cl)cc2)c(C)s1,.,44,.,.,.,.,.,.,.
